In ChEMBL document CHEMBL1123985, “Oral absorption of cephalosporin antibiotics. 1. Synthesis, biological properties, and oral bioavailability of 7-(arylacetamido)-3-chloro cephalosporins in animals” (J Med Chem, 1988):
≈ marks a conversion by molar mass, not a printed value.

Columns and labels:
[1] = Area under plasma concentration vs time curve observed in Rhesus monkeys after, iv administration of single 30 mg/kg dose; assay type: ADME, organism-based, Macaca mulatta; design: dose 30 mg/kg, route intravenous; conditions: rhesus monkey
Method in brief: (§1)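 Rhesus monkeys, adult males, six animals per compound, each given drug orally and iv; fasted overnight. Single 30 mg/kg solution doses, by nasogastric tube (in water) or saphenous vein (in isotonic lactated Ringer). Plasma sampled at intervals, frozen at -70 °C, antibacterial activity by microbiological assay. AUC in μg min/mL; oral bioavailability from oral vs iv AUC.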

[2] = Area under plasma concentration vs time curve observed in Rhesus monkeys after oral administration of single 30 mg/kg dose; assay type: ADME, organism-based, Macaca mulatta; design: dose 30 mg/kg, route oral; conditions: rhesus monkey; method in brief: as §1
[3] = test system: Canis familiaris; experiment: Area under plasma concentration vs time curve observed in female mongrel dogs after, iv administration of single 15 mg/kg dose; assay type: ADME, organism-based, Canis lupus familiaris; design: dose 15 mg/kg, route intravenous; conditions: dog, in vivo
Method in brief: (§2)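 Six female mongrel dogs (14-23 kg) fasted overnight, bladder catheterized; single 15 mg/kg solution doses by stomach tube (in water, total 500 mL) or cephalic vein (saline or pH 6.0 NaCl/phosphate/acetate buffer). Plasma sampled at intervals; activity by disk-plate agar diffusion against E. coli MB 3804, standards in dog serum or buffer. AUC μg min/mL, mean ± SEM; BA from iv vs po AUC and urinary recovery.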

[4] = test system: Canis familiaris; experiment: Area under plasma concentration vs time curve observed in female mongrel dogs after, oral administration of single 15 mg/kg dose; assay type: ADME, organism-based, Canis lupus familiaris; design: dose 15 mg/kg, route oral; conditions: dog, in vivo; method in brief: as §2
[5] = Area under plasma concentration vs time curve observed in rats for 0-3 h; assay type: ADME; design: time < 3 hr; conditions: rat
Method in brief: (§3)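 Rats, jugular vein cannulated (two per group), test compound iv 20 mg/kg; probenecid 100 mg/kg iv 5 min before in treated groups. Heparinized plasma sampled at 5, 20, 40 min and 1, 2, 3 h, assayed microbiologically (B. subtilis agar well). AUC 0-3 h in μg min/mL; half-life in min.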

[6] = Oral bioavailability in mouse; assay type: ADME, organism-based; conditions: in vivo
Method in brief: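 Male Cox mice given water and liquid diet overnight; 20 mg/kg in saline (2 mg/mL) sc or orally; urine from collection cages plus bladder contents over 2 h; activity by agar well assay with Bacillus subtilis ATCC 6633. Bioavailability from percent dose excreted in urine after oral vs parenteral dosing.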

[7] = Bioavailability in rat; assay type: ADME, organism-based; conditions: in vivo
Method in brief: (§4)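 Male Wistar rats (200-300 g), jugular-cannulated, upper GI emptied by light cycle; 20 mg/kg in saline (6 mg/mL) sc or orally. Urine collected in wire-bottom cages, assayed by B. subtilis agar well method. Mean ± SD recovery with N and range; bioavailability = oral over mean sc recovery.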

[8] = Mean plasma levels in rats 1 hr after iv administration of 100 mg/kg of probenecid 5 min prior to test compound; assay type: ADME, organism-based; design: dose 100 mg/kg, route intravenous; conditions: rat, read-out: Plasma levels; method in brief: as §3
[9] = Mean plasma levels in rats 2 hr after iv administration of 100 mg/kg of probenecid 5 min prior to test compound; assay type: ADME, organism-based; design: dose 100 mg/kg, route intravenous; conditions: rat, read-out: Plasma levels; method in brief: as §3
[10] = Mean plasma levels in rats 3h after intravenous administration of 20 mg/kg of compound; assay type: ADME, organism-based; design: dose 20 mg/kg, route intravenous; conditions: rat, read-out: Plasma levels; method in brief: as §3
[11] = Mean plasma levels in rats 40 min after iv administration of 100 mg/kg of probenecid 5 min prior to test compound; assay type: ADME, organism-based; design: dose 100 mg/kg, route intravenous; conditions: rat, read-out: Plasma levels; method in brief: as §3
[12] = Mean plasma levels in rats at a time 5 min after iv administration of 100 mg/kg of probenecid 5 min prior to test compound; assay type: ADME, organism-based; design: dose 100 mg/kg, route intravenous; conditions: rat, read-out: Plasma levels; method in brief: as §3
[13] = Mean plasma levels in rats 20 min after iv administration of 100 mg/kg of probenecid 5 min prior to test compound; assay type: ADME, organism-based; design: dose 100 mg/kg, route intravenous; conditions: rat, read-out: Plasma levels; method in brief: as §3
[14] = Oral bioavailability in Rhesus monkey; assay type: ADME, organism-based, Macaca mulatta; conditions: in vivo; method in brief: as §1
[15] = Percent of urinary recovery in rats after, oral administration of single 20 mg/kg dose in solution (N,range); assay type: ADME, organism-based; design: dose 20 mg/kg, route oral; conditions: rat, urine, read-out: Recovery; method in brief: as §4
[16] = Percent of urinary recovery in rats after, sc administration of single 20 mg/kg dose in solution (N,range); assay type: ADME, organism-based; design: dose 20 mg/kg, route subcutaneous; conditions: rat, urine, read-out: Recovery; method in brief: as §4
[17] = Dose in urine (24-h urine excretion) in female mongrel dogs after oral administration of single 15 mg/kg dose; assay type: ADME, organism-based, Canis lupus familiaris; design: dose 15 mg/kg, route oral; conditions: dog
Method in brief: (§5)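 Female mongrel dogs (n=6), bladder catheter; urine collected at intervals after single 15 mg/kg iv or oral solution dose, frozen; antibiotic activity by disk-plate agar diffusion against E. coli MB 3804 with standards in pH 6.0 buffer; percent of dose recovered in urine.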

[18] = Half-life of the compound; assay type: ADME; method in brief: as §3
[19] = test system: Klebsiella aerogenes; experiment: Minimum inhibitory concentration against EB17 strain of Enterobacter aerogenes; assay type: functional
[20] = test system: Salmonella; experiment: Minimum inhibitory concentration against X514 strain of Salmonella; assay type: functional
[21] = Minimum inhibitory concentration against N9 strain of Shigella sonnei; assay type: functional
[22] = test system: Staphylococcus epidermidis; experiment: Minimum inhibitory concentration against 222 strain of Staphylococcus epidermidis; assay type: functional
[23] = test system: Staphylococcus epidermidis; experiment: Minimum inhibitory concentration against Epil strain of Staphylococcus epidermidis; assay type: functional
[24] = test system: Staphylococcus aureus; experiment: Minimum inhibitory concentration against X1.1 strain of Staphylococcus aureus; assay type: functional
[25] = test system: Streptococcus pyogenes; experiment: Minimum inhibitory concentration against Streptococcus pyogenes C203; assay type: functional
[26] = Minimum inhibitory concentration against sens CL strain of Haemophilus influenzae; assay type: functional
[27] = Minimum inhibitory concentration against res 76 strain of Haemophilus influenzae; assay type: functional
[28] = Dose in urine (24-h urine excretion) in female mongrel dogs after iv administration of single 15 mg/kg dose; assay type: ADME, organism-based, Canis lupus familiaris; design: dose 15 mg/kg, route intravenous; conditions: dog; method in brief: as §5
[29] = test system: Staphylococcus aureus; experiment: Minimum inhibitory concentration against 3055 strain of Staphylococcus aureus
[30] = test system: Streptococcus pyogenes; experiment: Minimum inhibitory concentration against C203 strain of Streptococcus pyogenes
[31] = test system: Streptococcus pneumoniae; experiment: Minimum inhibitory concentration against park strain of Streptococcus pneumoniae
[32] = test system: Streptococcus pneumoniae; experiment: Minimum inhibitory concentration against Park strain of Streptococcus pneumoniae
[33] = Oral bioavailability in dog (female mongrel); assay type: ADME, organism-based, Canis lupus familiaris; conditions: in vivo; method in brief: as §2
[34] = test system: Escherichia coli; experiment: Minimum inhibitory concentration against EC14 strain Escherichia coli; assay type: functional
[35] = test system: Klebsiella pneumoniae; experiment: Minimum inhibitory concentration against X68 strain of Klebsiella pneumoniae; assay type: functional
[36] = test system: Staphylococcus aureus; experiment: Minimum inhibitory concentration against S13E strain of Staphylococcus aureus; assay type: functional
[37] = test system: Staphylococcus aureus; experiment: Minimum inhibitory concentration against V41 strain of Staphylococcus aureus; assay type: functional

Q: For Nc1nc(CC(=O)N[C@@H]2C(=O)N3C(C(=O)O)=C(Cl)CS[C@H]23)cs1, which AUC [1] is on record?
A: 50300 ng·h/mL

Q: And the AUC [2]?
A: 2170 ng·h/mL

Q: What about the AUC [3] of the same compound?
A: 33200 ng·h/mL

Q: And the AUC [4]?
A: 9330 ng·h/mL

Q: And the AUC at 3 h [5]?
A: 35400 ng·h/mL

Q: What about the bioavailability [6] of the same compound?
A: 64%

Q: What about the bioavailability [7] of the same compound?
A: 19.2%

Q: And the concentration at 1 h [8]?
A: 9800 ng/mL

Q: And the concentration at 2 h [9]?
A: 1800 ng/mL

Q: What about the concentration at 3 h [10] of the same compound?
A: < 1300 ng/mL

Q: And the concentration at 40 min [11]?
A: 15600 ng/mL

Q: What about the concentration at 5 min [12] of the same compound?
A: 57500 ng/mL

Q: And the concentration at 20 min [13]?
A: 32000 ng/mL

Q: What about the bioavailability [14] of the same compound?
A: 4.2%

Q: What about the dose excreted [15] of the same compound?
A: 16.2%

Q: What about the dose excreted [16] of the same compound?
A: 84.3%

Q: What about the dose excreted [17] of the same compound?
A: 10%

Q: And the half-life [18]?
A: 23.5 min

Q: What about the MIC [19] of the same compound?
A: 8 µg/mL (≈ 21.3 µM)

Q: What about the MIC [20] of the same compound?
A: 0.25 µg/mL (≈ 0.667 µM)

Q: What about the MIC [21] of the same compound?
A: 4 µg/mL (≈ 10.7 µM)

Q: And the MIC [22]?
A: 2 µg/mL (≈ 5.34 µM)

Q: What about the MIC [23] of the same compound?
A: 8 µg/mL (≈ 21.3 µM)

Q: What about the MIC [24] of the same compound?
A: 2 µg/mL (≈ 5.34 µM)

Q: What about the MIC [25] of the same compound?
A: 0.125 µg/mL (≈ 0.333 µM)

Q: And the MIC [26]?
A: 1 µg/mL (≈ 2.67 µM)

Q: What about the MIC [27] of the same compound?
A: 1 µg/mL (≈ 2.67 µM)

Q: What about the dose excreted [28] of the same compound?
A: 36%

Q: What about the MIC [29] of the same compound?
A: 1 µg/mL (≈ 2.67 µM)

Q: What about the MIC [30] of the same compound?
A: 0.25 µg/mL (≈ 0.667 µM)

Q: And the MIC [31]?
A: 0.5 µg/mL (≈ 1.33 µM)

Q: What about the MIC [32] of the same compound?
A: 0.25 µg/mL (≈ 0.667 µM)

Q: For O=C(Cc1cccs1)N[C@@H]1C(=O)N2C(C(=O)O)=C(Cl)CS[C@H]12, which AUC [1] is on record?
A: 43200 ng·h/mL

Q: And the AUC [2]?
A: 5670 ng·h/mL

Q: And the AUC [3]?
A: 75300 ng·h/mL

Q: What about the AUC [4] of the same compound?
A: 15500 ng·h/mL

Q: What about the bioavailability [6] of the same compound?
A: 44%

Q: And the bioavailability [14]?
A: 13.1%

Q: And the bioavailability [33]?
A: 21%

Q: What about the dose excreted [17] of the same compound?
A: 17%

Q: What about the MIC [34] of the same compound?
A: 4 µg/mL (≈ 11.1 µM)

Q: And the MIC [19]?
A: 64 µg/mL (≈ 178 µM)

Q: And the MIC [35]?
A: 2 µg/mL (≈ 5.57 µM)

Q: What about the MIC [20] of the same compound?
A: 2 µg/mL (≈ 5.57 µM)

Q: What about the MIC [21] of the same compound?
A: 32 µg/mL (≈ 89.2 µM)

Q: And the MIC [22]?
A: 1 µg/mL (≈ 2.79 µM)

Q: What about the MIC [23] of the same compound?
A: 2 µg/mL (≈ 5.57 µM)

Q: What about the MIC [36] of the same compound?
A: 16 µg/mL (≈ 44.6 µM)

Q: What about the MIC [37] of the same compound?
A: 16 µg/mL (≈ 44.6 µM)

Q: What about the MIC [24] of the same compound?
A: 0.5 µg/mL (≈ 1.39 µM)

Q: And the MIC [25]?
A: 0.125 µg/mL (≈ 0.348 µM)

Q: What about the MIC [26] of the same compound?
A: 1 µg/mL (≈ 2.79 µM)

Q: And the MIC [27]?
A: 1 µg/mL (≈ 2.79 µM)

Q: What about the dose excreted [28] of the same compound?
A: 75%

Q: And the MIC [29]?
A: 0.5 µg/mL (≈ 1.39 µM)

Q: And the MIC [30]?
A: 0.125 µg/mL (≈ 0.348 µM)

Q: What about the MIC [31] of the same compound?
A: 0.25 µg/mL (≈ 0.697 µM)

Q: And the MIC [32]?
A: 0.125 µg/mL (≈ 0.348 µM)
